Published values pooled from the literature.
Compare with care: the assays were run in different laboratories.
Target: Serine/threonine-protein kinase MARK1 (MARK1, Homo sapiens, UniProt Q9P0L2)

C[C@H]1CC[C@H](n2c3cnccc3c3cnc(Nc4ccc5c(n4)CCN(C(=O)CO)C5)nc32)CC1
remaining signal (cell-free assay; 1 µM): 66%

CC#CC(=O)N1CCC[C@H]1c1nc(-c2ccc(C(=O)Nc3ccccn3)cc2)c2c(N)nccn12
inhibition (enzyme activity; inhibitor; 1 µM): 10%

C1=C/COCc2cc(ccc2OCCN2CCCC2)Nc2nccc(n2)-c2cccc(c2)COC/1
remaining binding (binding; 0.1 µM): 100%

C#Cc1cc(-c2cc(Nc3nc(N[C@@H](C)c4ccc(F)cn4)ncc3Cl)n[nH]2)ccc1C=O
inhibition (enzyme activity; inhibitor; 0.2 µM): 8.26%

COc1ccc2oc(-c3ccc4nc(N)oc4c3)c/c(=N\c3ccccc3NC(=O)CCN)c2c1
remaining binding (binding; 1 µM): 103%

CO[C@@H]1[C@H](N(C)C(=O)c2ccccc2)C[C@H]2O[C@]1(C)n1c3ccccc3c3c4c(c5c6ccccc6n2c5c31)C(=O)NC4
inhibition (enzyme activity; inhibitor; 1 µM): 96%

Cc1ccc(NC(=O)c2ccnc(C(F)(F)F)c2)cc1-c1cc(OCCO)nc(N2CCOCC2)c1
remaining binding (binding; 1 µM): 100%

CCCCC(=O)Nc1ccc(-c2ccc3ncn(CCC)c(=O)c3c2)cn1
remaining binding (binding; competition with immobilised ligand; 0.5 µM): 81%
